Experiments:
Adenosine receptor A3 = biological target: T1, Adenosine receptor A3 (Homo sapiens, UniProt P0DMS8); experiment: Displacement of [125I]I-AB-MECA from human adenosine A3 receptor expressed in CHO cells after 60 mins by gamma counting; type: cell-based
T1 sequence (P0DMS8 whole entry): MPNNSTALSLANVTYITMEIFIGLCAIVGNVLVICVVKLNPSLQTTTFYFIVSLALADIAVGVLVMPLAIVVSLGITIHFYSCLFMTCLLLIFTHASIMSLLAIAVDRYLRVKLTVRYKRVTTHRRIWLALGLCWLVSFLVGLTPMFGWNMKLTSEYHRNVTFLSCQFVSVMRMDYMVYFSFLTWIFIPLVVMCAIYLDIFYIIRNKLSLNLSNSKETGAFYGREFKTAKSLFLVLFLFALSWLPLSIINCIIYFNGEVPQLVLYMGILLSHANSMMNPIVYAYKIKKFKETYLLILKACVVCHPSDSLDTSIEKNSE
In short: (§1)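 hA3AR-CHO membranes (20 µg protein) with 0.5 nM [125I]I-AB-MECA and increasing ligand concentrations in 50 mM Tris-HCl pH 7.4, 10 mM MgCl2, 1 mM EDTA; 25 °C, 60 min. Nonspecific binding: 10 µM NECA. Filtered on GF/B, washed three times with ice-cold buffer, gamma-counted.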

Adenosine receptor A2a [1] = biological target: T2, Adenosine receptor A2a (Homo sapiens, UniProt P29274); experiment: Displacement of [3H]CGS21680 from human adenosine A2A receptor expressed in HEK293 cells at 10 uM after 60 mins by […]; type: cell-based
T2 sequence (P29274 whole entry): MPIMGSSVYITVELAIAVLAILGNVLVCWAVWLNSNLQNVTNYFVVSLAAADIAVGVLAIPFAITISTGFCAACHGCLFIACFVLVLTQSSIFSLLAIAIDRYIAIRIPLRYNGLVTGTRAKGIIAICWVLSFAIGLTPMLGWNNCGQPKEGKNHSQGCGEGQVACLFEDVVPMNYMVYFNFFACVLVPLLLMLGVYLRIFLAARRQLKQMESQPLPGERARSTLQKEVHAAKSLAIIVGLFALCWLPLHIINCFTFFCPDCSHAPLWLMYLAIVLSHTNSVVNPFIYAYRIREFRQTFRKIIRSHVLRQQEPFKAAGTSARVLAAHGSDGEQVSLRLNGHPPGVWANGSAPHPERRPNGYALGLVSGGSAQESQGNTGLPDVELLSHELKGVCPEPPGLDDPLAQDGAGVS
In short: (§2)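 HEK-293 cells stably expressing human A2AAR. Membranes at 20 µg/tube were incubated with [3H]CGS21680 at 25 °C for 60 min in 50 mM Tris-HCl pH 7.4 with 10 mM MgCl2. Nonspecific binding was defined with 10 µM NECA, and reactions were stopped by GF/B filtration.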

[2] = biological target: T3, Adenosine receptor A3 (Homo sapiens) (UniProt P0DMS8); experiment: Partial agonist activity at human recombinant adenosine A3 receptor expressed in CHO cells assessed as inhibition of forskolin-stimulated cAMP production at 10 uM incubated for 30 mins prior to forskolin addition by enzyme immunoassay relative to C1-IB-MECA; type: functional, cell-based
T3 sequence (whole entry): T1 sequence (P0DMS8 whole entry)

[3] = biological target: T4, Adenosine receptor A1 (Homo sapiens) (UniProt P30542); experiment: Displacement of [3H]R-PIA from human recombinant adenosine A1 receptor expressed in CHO cells at 10 uM after 60 mins by […]; type: cell-based
T4 sequence (whole entry): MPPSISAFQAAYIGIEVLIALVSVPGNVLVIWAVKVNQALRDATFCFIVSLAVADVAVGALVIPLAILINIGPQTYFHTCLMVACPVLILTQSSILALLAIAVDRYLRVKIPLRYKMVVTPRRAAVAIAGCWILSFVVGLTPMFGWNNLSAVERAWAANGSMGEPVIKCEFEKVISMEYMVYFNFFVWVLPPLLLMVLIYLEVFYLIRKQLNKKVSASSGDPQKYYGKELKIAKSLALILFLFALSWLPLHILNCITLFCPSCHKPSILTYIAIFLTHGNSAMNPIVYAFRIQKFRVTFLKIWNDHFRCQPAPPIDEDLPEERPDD
In short: (§3)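 Membranes (40 µg/tube) from CHO cells stably expressing human A1AR, incubated with 1 nM [3H]R-PIA at 25 °C for 60 min in 50 mM Tris-HCl pH 7.4 with 10 mM MgCl2. Nonspecific binding set with 10 µM NECA. GF/B filtration.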

[4] = biological target: T5, Adenosine receptor A2b (Homo sapiens) (UniProt P29275); experiment: Agonist activity at human recombinant adenosine A2B receptor expressed in CHO cells assessed as induction of cAMP production at 10 uM after 30 mins by immunoassay relative to NECA; type: functional, cell-based
T5 sequence (whole entry): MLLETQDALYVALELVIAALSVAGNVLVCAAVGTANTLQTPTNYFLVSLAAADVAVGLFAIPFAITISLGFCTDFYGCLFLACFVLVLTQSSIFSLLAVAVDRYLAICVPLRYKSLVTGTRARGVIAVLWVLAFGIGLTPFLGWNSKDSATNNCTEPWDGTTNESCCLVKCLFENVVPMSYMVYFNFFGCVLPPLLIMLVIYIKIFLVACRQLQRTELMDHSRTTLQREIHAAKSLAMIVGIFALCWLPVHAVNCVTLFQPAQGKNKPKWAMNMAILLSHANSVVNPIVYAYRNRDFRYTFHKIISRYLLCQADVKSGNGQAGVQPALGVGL

Adenosine receptor A2a [5] = biological target: T2, Adenosine receptor A2a; experiment: Displacement of [3H]CGS21680 from human adenosine A2A receptor expressed in HEK293 cells after 60 mins by […]; type: cell-based; in short: as §2
Adenosine receptor A1 = biological target: T6, Adenosine receptor A1 (Homo sapiens, UniProt P30542); experiment: Displacement of [3H]R-PIA from human recombinant adenosine A1 receptor expressed in CHO cells after 60 mins by […]; type: cell-based; in short: as §3
T6 sequence (P30542 whole entry): T4 sequence (whole entry)

Adenosine receptor A2a [6] = biological target: T2, Adenosine receptor A2a; experiment: Agonist activity at human recombinant adenosine A2A receptor expressed in CHO cells assessed as induction of cAMP production at 10 uM after 30 mins by enzyme immunoassay relative to NECA; type: functional, cell-based
[7] = biological target: T3, Adenosine receptor A3 (Homo sapiens); experiment: Displacement of [125I]I-AB-MECA from human adenosine A3 receptor expressed in CHO cells at 10 uM after 60 mins by gamma counting; type: cell-based; in short: as §1
Rattus norvegicus = experiment: Antiinflammatory activity in Sprague-Dawley rat assessed as reduction in carrageenan-induced paw edema at 20 mg/kg, ip administered 30 mins before carrageenan challenge measured after 4 hrs by plethysmometer analysis; type: functional; parameters: scale not given: the % may be the effect or the level left; details: route intraperitoneal
In short: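 Male Sprague-Dawley rats (140–160 g, 5 weeks), acclimatized one week. Compound at 20 mg/kg given ip in 5% cremophor/5% ethanol in PBS; vehicle as control. After 30 min, 0.1 mL 1% carrageenan in saline was injected subplantar into the right hind paw, with saline in the left. Paw volume was read by plethysmometer at 0–24 h, 4 h included. Mean ± SD, ANOVA.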

[8] = biological target: T3, Adenosine receptor A3 (Homo sapiens); experiment: Competitive antagonist activity at human recombinant adenosine A3 receptor expressed in CHO cells assessed as inhibition of C1-IB-MECA-induced cAMP production preincubated for 30 mins prior to forskolin addition by enzyme immunoassay; type: functional, cell-based
Adenosine receptor A2a [9] = biological target: T2, Adenosine receptor A2a; experiment: Agonist activity at human recombinant adenosine A2A receptor expressed in CHO cells assessed as induction of cAMP production after 30 mins by immunoassay; type: functional, cell-based

Ki (Adenosine receptor A3) [µM]	inhibition (Adenosine receptor A2a [1]) [%]	inhibition [2] [%]	inhibition [3] [%]	Ki (Adenosine receptor A2a [5]) [µM]	SMILES	further results
0.15	46	47.6	24	–	CCCCC#Cc1nc(NCc2cccc(F)c2)c2ncn([C@@H]3SC[C@@H](O)[C@H]3O)c2n1	–
–	–	1.7	–	–	CCCCC#Cc1nc2c(N)ncnc2n1[C@@H]1SC[C@@H](O)[C@H]1O	Activity [4]: 7%
0.024	–	25.2	12	3.91	CCCCC#Cc1nc(NCc2cccc(Br)c2)c2ncn([C@@H]3SC[C@@H](O)[C@H]3O)c2n1	–
0.15	42	39.7	9	–	CCCCC#Cc1nc(NCc2cccc(Cl)c2)c2ncn([C@@H]3OC[C@@H](O)[C@H]3O)c2n1	–
0.0317	27.2	24.5	–	–	CCCCC#Cc1nc2c(N)ncnc2n1[C@@H]1OC[C@@H](O)[C@H]1O	Ki (Adenosine receptor A1): 0.29 µM
–	–	6.1	–	–	CCCC/C=C/c1nc2c(N)ncnc2n1[C@@H]1SC[C@@H](O)[C@H]1O	–
0.039	–	40	15	4.89	CCCCC#Cc1nc(NCc2cccc(I)c2)c2ncn([C@@H]3SC[C@@H](O)[C@H]3O)c2n1	–
0.218	–	42.6	31.9	0.178	CCCC/C=C/c1nc(N)c2ncn([C@@H]3OC[C@@H](O)[C@H]3O)c2n1	Activity (Adenosine receptor A2a [6]): 83%; Activity [4]: 1.8%
0.57	25	29.5	9	–	CCCCC#Cc1nc(NCc2cccc(F)c2)c2ncn([C@@H]3OC[C@@H](O)[C@H]3O)c2n1	–
0.0942	27.3	19.5	–	–	CCCC/C=C/c1nc2c(N)ncnc2n1[C@@H]1OC[C@@H](O)[C@H]1O	Ki (Adenosine receptor A1): 0.5 µM
–	5.8	12.9	18.1	–	CCCCCCc1nc2c(N)ncnc2n1[C@@H]1OC[C@@H](O)[C@H]1O	inhibition [7]: 24.7%
0.067	27	37.2	12	–	CCCCC#Cc1nc(NCc2cccc(Br)c2)c2ncn([C@@H]3OC[C@@H](O)[C@H]3O)c2n1	–
0.22	32	31.5	18	–	CCCCC#Cc1nc(NCc2cccc(I)c2)c2ncn([C@@H]3OC[C@@H](O)[C@H]3O)c2n1	–
–	–	–	–	–	COc1ccc2c(c1)c(CC(=O)O)c(C)n2C(=O)c1ccc(Cl)cc1 [INDOMETHACIN]	Activity (Rattus norvegicus): 49.7%
–	–	2.8	–	–	CCCCC#Cc1nc(N)c2ncn([C@@H]3SC[C@@H](O)[C@H]3O)c2n1	Activity (Rattus norvegicus): 51.1%
0.024	–	47.2	25	3.73	CCCCC#Cc1nc(NCc2cccc(Cl)c2)c2ncn([C@@H]3SC[C@@H](O)[C@H]3O)c2n1	–
–	–	10.7	–	–	CCCC/C=C/c1nc(N)c2ncn([C@@H]3SC[C@@H](O)[C@H]3O)c2n1	Kb [8]: 0.0239 µM; Activity (Adenosine receptor A2a [6]): 109%; EC50 (Adenosine receptor A2a [9]): 0.0206 µM; Activity [4]: 3.6%
–	–	22.3	10	2.16	CCCCCCc1nc(N)c2ncn([C@@H]3OC[C@@H](O)[C@H]3O)c2n1	inhibition [7]: 39%
0.138	–	17.4	–	0.0632	CCCCC#Cc1nc(N)c2ncn([C@@H]3OC[C@@H](O)[C@H]3O)c2n1	Activity (Adenosine receptor A2a [6]): 89.9%; Ki (Adenosine receptor A1): 0.74 µM; EC50 (Adenosine receptor A2a [9]): 0.0803 µM; Activity [4]: 1.9%

From ChEMBL document CHEMBL1944553, “Structure-activity relationships of truncated C2- or C8-substituted adenosine derivatives as dual acting A₂A and A₃ adenosine receptor ligands” (J Med Chem, 2012)
